# Results as given in ChEMBL document CHEMBL1649388, “Imidazo[2,1-b]thiazole carbohydrate derivatives: Synthesis and antiviral activity against Junin virus, agent of Argentine hemorrhagic fever” (Eur J Med Chem, 2011).
# Columns and labels:
# Junin virus [1] = assay: Antiviral activity against Junin virus IV4454 infected in african green monkey Vero cells assessed as reduction in virus yield after 48 hrs by plaque assay; format: functional, organism-based; conditions: Mammarenavirus juninense
# [2] = (§1) Cytotoxicity against african green monkey Vero cells after 48 hrs by MTT assay; format: cell-based, Chlorocebus sabaeus; conditions: chlorocebus sabaeus, Vero cells
# Method in brief: (§2)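 Confluent Vero cultures were exposed to a range of compound concentrations, three wells per concentration, for 48 h at 37 °C. Viability was read by MTT at 595 nm. CC₅₀ is the concentration reducing MTT signal by 50% versus untreated controls. Mean of three determinations.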
# [3] = Selectivity index, ratio of CC50 for african green monkey Vero cells to EC50 for Junin virus IV4454 infected in african green monkey Vero cells; format: toxicity, cell-based; conditions: read-out: Selectivity Index
# Vero = assay: as §1; format: cell-based, Chlorocebus sabaeus; conditions: Chlorocebus sabaeus, Vero, 48 h; method in brief: as §2
# Junin virus [4] = assay: Antiviral activity against Junin virus IV4454 infected in african green monkey Vero cells assessed as reduction in virus yield treated for 1.5 hrs before viral infection measured by plaque assay relative to control; format: functional, organism-based; conditions: Mammarenavirus juninense
# Junin virus [5] = assay: Antiviral activity against Junin virus IV4454 infected in african green monkey Vero cells assessed as reduction in virus yield at 50 to 200 uM treated for 1.5 hrs before viral infection measured by plaque assay relative to control; format: functional, Mammarenavirus juninense
Structure (SMILES),EC50 (Junin virus [1]),CC50 at 48 h [2],selectivity ratio [3],IC50 (Vero),inhibition (Junin virus [4]),fold change (FC) (Junin virus [5])
"COC1[C@@H](C(=O)c2cnc3sc(C(=O)c4ccccc4)cn23)O[C@@H]2OC(C)(C)O[C@H]12 (single isomer, unassigned)",18.5 µM,> 400 µM,> 21.6,,,
CC(=O)O[C@@H]1[C@H]2OC(C)(C)O[C@H]2O[C@@H]1C(=O)c1cnc2sc(C(=O)c3ccc(Cl)cc3)cn12,7.5 µM,70 µM,9.3,,,
CO[C@@H]1[C@H]2OC(C)(C)O[C@H]2O[C@@H]1C(=O)c1cn2cc(C(=O)c3ccc(Br)cc3)nc2s1,4.3 µM,351 µM,81.6,,,
NC(=O)c1ncn([C@@H]2O[C@H](CO)[C@@H](O)[C@H]2O)n1 [RIBAVIRIN],18.5 µM,,> 21.6,> 400 µM,,
CC(=O)O[C@@H]1[C@H]2OC(C)(C)O[C@H]2O[C@@H]1C(=O)c1cnc2sc(C(=O)c3ccccc3)cn12,7.9 µM,> 400 µM,> 50.6,,,
"COC1[C@@H](C(=O)c2cnc3sc(C(=O)c4ccc(Br)cc4)cn23)O[C@@H]2OC(C)(C)O[C@H]12 (single isomer, unassigned)",1.1 µM,295 µM,268,,Dose-dependent effect,15
CO[C@@H]1[C@H]2OC(C)(C)O[C@H]2O[C@@H]1C(=O)c1cn2cc(C(=O)c3ccc(Cl)cc3)nc2s1,11.9 µM,> 400 µM,> 33.6,,,
CO[C@@H]1[C@H]2OC(C)(C)O[C@H]2O[C@@H]1C(=O)c1cn2cc(C(=O)c3ccc(F)cc3)nc2s1,2.9 µM,> 400 µM,> 138,,,
CO[C@@H]1[C@H]2OC(C)(C)O[C@H]2O[C@@H]1C(=O)c1cnc2sc(C(=O)c3ccc(F)cc3)cn12,78.3 µM,> 400 µM,> 5.1,,,
CC(=O)O[C@@H]1[C@H]2OC(C)(C)O[C@H]2O[C@@H]1C(=O)c1cnc2sc(C(=O)c3ccc(F)cc3)cn12,4.9 µM,> 400 µM,> 81.6,,,
CO[C@@H]1[C@H]2OC(C)(C)O[C@H]2O[C@@H]1C(=O)c1cn2cc(C(=O)c3ccccc3)nc2s1,12.3 µM,> 400 µM,> 32.5,,,
CC(=O)O[C@@H]1[C@H]2OC(C)(C)O[C@H]2O[C@@H]1C(=O)c1cnc2sc(C(=O)c3ccc(Br)cc3)cn12,5.6 µM,139 µM,24.8,,,
CO[C@@H]1[C@H]2OC(C)(C)O[C@H]2O[C@@H]1C(=O)c1cnc2sc(C(=O)c3ccc(Cl)cc3)cn12,0.8 µM,371 µM,464,,,
